# Screening data: PubChem, several laboratories
# In the library only some 2.4% were active in any assay of this set; here they are far more common.
# Rin1 Abl inh – human Rin1-Abl interaction inhibition; P00519+Q13671; TR-FRET Rin1/Abl binding, biochemical; inhibition, % at 7.35 µM; 0.4% of 360,000 active; AID 588664; in the data active = inhibition above about 5%, passing the limit was not always enough
# Target sequence (P00519 whole entry, looked up): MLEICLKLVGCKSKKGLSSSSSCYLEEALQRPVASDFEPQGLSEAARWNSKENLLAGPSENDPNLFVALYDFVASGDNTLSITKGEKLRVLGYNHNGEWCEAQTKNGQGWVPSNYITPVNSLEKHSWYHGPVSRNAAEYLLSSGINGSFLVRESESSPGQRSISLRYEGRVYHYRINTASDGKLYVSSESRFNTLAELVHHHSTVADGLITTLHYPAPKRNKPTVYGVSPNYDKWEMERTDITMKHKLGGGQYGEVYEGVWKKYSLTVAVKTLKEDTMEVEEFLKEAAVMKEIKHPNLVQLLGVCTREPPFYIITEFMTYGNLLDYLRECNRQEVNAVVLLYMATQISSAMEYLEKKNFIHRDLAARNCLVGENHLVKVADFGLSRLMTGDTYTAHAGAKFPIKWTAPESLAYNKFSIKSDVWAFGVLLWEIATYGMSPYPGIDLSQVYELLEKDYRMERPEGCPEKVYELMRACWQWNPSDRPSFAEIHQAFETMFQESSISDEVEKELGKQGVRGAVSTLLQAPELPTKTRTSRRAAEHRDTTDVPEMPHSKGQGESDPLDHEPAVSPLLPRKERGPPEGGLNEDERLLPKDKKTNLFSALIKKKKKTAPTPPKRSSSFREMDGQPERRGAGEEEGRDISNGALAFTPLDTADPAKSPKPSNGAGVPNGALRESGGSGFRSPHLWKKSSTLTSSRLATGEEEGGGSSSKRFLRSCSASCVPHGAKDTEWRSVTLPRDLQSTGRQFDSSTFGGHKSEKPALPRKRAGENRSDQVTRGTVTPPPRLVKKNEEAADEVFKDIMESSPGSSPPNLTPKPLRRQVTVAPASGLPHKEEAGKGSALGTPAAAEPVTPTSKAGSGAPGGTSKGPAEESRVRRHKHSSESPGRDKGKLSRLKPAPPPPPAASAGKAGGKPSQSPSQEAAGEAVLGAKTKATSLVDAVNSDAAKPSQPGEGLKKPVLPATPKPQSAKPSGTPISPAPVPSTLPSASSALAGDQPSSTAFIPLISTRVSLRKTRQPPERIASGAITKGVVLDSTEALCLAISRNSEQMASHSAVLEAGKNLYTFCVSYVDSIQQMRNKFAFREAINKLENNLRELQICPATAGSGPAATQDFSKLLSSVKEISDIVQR
# Target sequence (Q13671 whole entry, looked up): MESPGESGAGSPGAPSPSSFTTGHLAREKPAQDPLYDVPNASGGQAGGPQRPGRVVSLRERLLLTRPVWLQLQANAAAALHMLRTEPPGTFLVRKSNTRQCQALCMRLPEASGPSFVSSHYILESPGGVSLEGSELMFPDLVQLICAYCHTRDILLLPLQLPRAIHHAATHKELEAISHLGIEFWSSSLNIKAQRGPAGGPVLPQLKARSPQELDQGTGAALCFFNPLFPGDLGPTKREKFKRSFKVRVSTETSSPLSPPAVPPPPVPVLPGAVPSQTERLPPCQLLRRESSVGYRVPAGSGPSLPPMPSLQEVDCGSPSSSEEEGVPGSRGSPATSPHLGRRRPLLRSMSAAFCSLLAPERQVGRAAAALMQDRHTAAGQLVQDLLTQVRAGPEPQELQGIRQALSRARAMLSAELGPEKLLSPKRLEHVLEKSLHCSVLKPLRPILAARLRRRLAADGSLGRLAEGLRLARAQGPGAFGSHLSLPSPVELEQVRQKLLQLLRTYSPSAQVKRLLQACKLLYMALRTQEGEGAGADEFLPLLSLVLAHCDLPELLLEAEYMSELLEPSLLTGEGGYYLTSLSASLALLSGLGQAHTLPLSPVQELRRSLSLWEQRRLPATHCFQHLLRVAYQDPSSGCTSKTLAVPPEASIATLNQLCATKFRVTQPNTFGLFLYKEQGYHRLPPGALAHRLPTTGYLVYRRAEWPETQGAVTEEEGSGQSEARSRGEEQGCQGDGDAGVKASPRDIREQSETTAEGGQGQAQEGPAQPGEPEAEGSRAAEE
# TPT1 inhibitor – blocks Candida albicans tRNA 2'-phosphotransferase. recombinant caTPT1, FP RNA substrate dephosphorylation. inhibition, % at 5 µM. 0.81% of 300,000 active;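 active = inhibition above the mean of all tested compounds plus 3 SD, set per screening campaign, cut at about 24% in these data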
# CSN inh – blocks human CSN-mediated cullin deneddylation. 0.38% of 360,000 active. Q92905. inhibition, % at 12.5 µM. Purified CSN, SCF-Nedd8-OG deneddylation, fluorescence polarization;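 active = pattern-corrected inhibition above about 35%, with an unprinted fluorescence ratio check between 0.5 and 1.5, limit read from the data, passing the limit was not always enough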
#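 Schedule: reaction 90 min, room temperature / Assay system: HEK293T-derived human Csn5 enzyme / Input: Csn5 at 0.24 nM final / Measure: inhibition of Csn5 cleavage, % / Control set: substrate-only high control, full reaction low control / Technique: fluorescence polarization of the substrate / Buffer or medium: Tris/NaCl/DTT buffer, pH 7.5 / Reagent: SCFSkp2-Nedd8OG substrate at 10 nM final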
# Neddyl block – inhibitors of human cullin neddylation. 0.58% of 360,000 active. inhibition, % at 25 µM. TR-FRET cullin neddylation, biochemical; in the data active = inhibition above about 36%
# HNF4A DNA FP – change in binding of human HNF4 alpha to DNA. 0.3% of 360,000 active. AID 1224865. HNF4a-FITC DNA binding, fluorescence polarization, 1 h. activity change, % at 10 µM; in the data active = activity change above about 30%, passing the limit was not always enough
# Rpn11 block – blocks the human proteasome subunit Rpn11; inhibition, % at 20 µM; 0.59% of 360,000 active; human 26S proteasome, Ub4-pepOG fluorescence polarization; 20S core pre-blocked with epoxomicin; O00487;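 active = inhibition at 20 µM, scaled to each plate's controls, above about 33%, limit read from the data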
# Neddyl inh conf – confirmation of human cullin neddylation inhibitors | 13% of 1,800 active | calls only at 25 µM | TR-FRET cullin neddylation biochemical assay | AID 652217 | shares compounds with Neddyl block; in the data active = inhibition above about 40%;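 also: neddylation substrate is the cullin 1 ring ligase complex with SKP2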
# Numbers stand for hits; - = inactive; . = no result given; + = active, no number.
SMILES,Rin1 Abl inh,TPT1 inhibitor,CSN inh,Neddyl block,HNF4A DNA FP,Rpn11 block,Neddyl inh conf
COc1ccc(CCN2C(=O)C=CC2=O)cc1OC,-,.,-,-,-,-,.
c1nc(NC2CCCCC2)c2[nH]cnc2n1,-,-,45,-,-,-,.
CC(=O)/C(=N\Nc1ccccc1)Sc1cccc2cccnc12,-,-,-,-,-,-,.
O=S(=O)(NN1CCOCC1)c1cc(Cl)cc(Cl)c1O,-,-,-,-,-,-,.
CCOC(=O)C1C(c2cc(OC)c(OC)c(OC)c2)NC(=S)NC1(O)C(F)(F)F (stereo not drawn),-,-,36.6,-,-,-,.
Cc1ccc(Sc2ncccc2NC(=O)c2ccccc2Cl)cc1,-,-,-,-,-,-,.
CSc1ncc(CN2CCC(C(=O)Nc3cccc(-c4cscn4)c3)CC2)cn1,-,-,-,-,-,-,.
CCOc1ccc2nc(SCC(=O)N3c4ccccc4Sc4ccccc43)sc2c1,-,-,-,-,-,-,.
CCOC(=O)c1c(NC(=O)Nc2ccc(F)cc2)sc2c1CCN(C)C2,-,-,-,-,-,-,.
COC(=O)C1=C(C)NC2=C(C(=O)C(C(=O)OC)C(c3ccc(OC)cc3)C2)C1c1ccccn1 (stereo not drawn),-,-,-,48.8,-,-,.
C[C@H](NC(=O)c1cc2c(cn1)[nH]c1ccccc12)C(=O)O,-,.,-,42,-,-,+
Cc1ccc(/C=C/C(=O)Nc2cc(S(=O)(=O)N3CCOCC3)ccc2N2CCOCC2)cc1,-,.,-,-,-,-,.
O=c1[nH]c2cc3c(cc2cc1CN(CCCO)C(=S)NCc1ccco1)OCO3,-,-,-,-,-,-,.
Cc1nn(-c2ccccc2)c2nc3c(cc12)C(=O)CCC3,-,-,-,43.6,-,-,-
Cn1nc(/C=C/c2ccccc2)ccc1=O,-,-,-,49.6,-,-,-
NS(=O)(=O)c1ccc(CCN=Cc2ccccc2O)cc1,-,-,-,-,-,-,.
Cc1cc(N2CCN(C)CC2)nc2ccc(NC(=O)CCC(=O)NCc3ccco3)cc12,-,-,-,43.1,-,-,-
CC(Oc1ccccc1F)c1ccnc2nc(/N=C/N(C)C)nn12 (stereo not drawn),-,-,-,47.1,-,-,-
O=C(CN1c2cccc3cccc(c23)S1(=O)=O)N1CCCCC1,-,.,-,42.0,-,-,+
O=C(Cc1ccccc1)NCC(=O)OCc1cccc([N+](=O)[O-])c1,-,-,38,-,-,-,.
COc1ccc(C[C@H]2c3cc(O)c(OC)cc3CC[N+]2(C)[O-])cc1O (stereo partly drawn),-,-,-,46,-,-,+
COC(=O)c1ccc(COc2ccc3ccc(=O)oc3c2)o1,-,.,-,40,-,-,-
Clc1ccc(-c2cn3ccccc3n2)cc1,-,-,-,40.4,-,-,-
COC(=O)c1sccc1NC(=O)COc1ccc(F)cc1Cl,-,-,-,-,-,-,.
COc1ccc(C(=O)Cn2c(=O)c(CCC(=O)O)nn3c4ccccc4nc23)cc1OC,-,-,-,39,-,-,+
SMILES,Rin1 Abl inh,TPT1 inhibitor,CSN inh,Neddyl block,HNF4A DNA FP,Rpn11 block,Neddyl inh conf
COc1ccc(S(=O)(=O)N2CCCC(C(=O)NCC3CCCO3)C2)cc1C (stereo not drawn),-,-,-,-,-,-,.
COc1cc(NC(=O)CCCn2c(=S)[nH]c3ccccc3c2=O)cc(OC)c1OC,-,-,-,-,-,-,.
O=C(O)CNS(=O)(=O)c1ccc2[nH]c(=O)c(=O)[nH]c2c1,-,-,-,40,-,-,-
O=C1c2ccccc2NC(c2ccc(Cl)cc2Cl)N1O (stereo not drawn),-,-,-,-,-,-,.
Cc1nn(CC(=O)NCc2cccc3ccccc23)c(=O)c2ccccc12,-,-,-,-,-,-,.
CC(C)(C)NC(=O)CCc1ncc(C(F)(F)F)cc1Cl,-,-,-,-,-,-,.
CCCCc1c(O)n2c(nc3ccccc32)[nH]c1=O,-,-,-,60,-,-,+
CCCOC(=O)C1=C(C)N(C)C(=O)NC1c1cc2c(cc1[N+](=O)[O-])OCO2 (stereo not drawn),-,-,-,43,-,-,-
CCN1C(=O)CC(c2ccccc2)N(C2CCCC2)c2nc(Nc3ccc(C(=O)NC4CCN(C)CC4)cc3OC)ncc21 (stereo not drawn),10,.,-,.,-,-,.
COc1ccc2cnn(-c3ccc(OC(F)(F)F)cc3)c(=O)c2c1OC,-,-,-,-,-,-,.
